From ChEMBL document CHEMBL1806466, “2-Amino-4-methyl-5-phenylethyl substituted-7-N-benzyl-pyrrolo[2,3-d]pyrimidines as novel antitumor antimitotic agents that also reverse tumor resistance” (Bioorg Med Chem, 2011)

Key:
HCT-15 = assay: Antitumor activity against human HCT15 cells after 48 hrs by sulforhodamine B assay; type: functional; details: HCT-15, 48 h
Procedure, shortened: (§1)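 NCI-60 screen, adherent lines: grown in RPMI 1640 with 5% FBS and 2 mM L-glutamine. Seeded at 5,000–40,000 cells/well by doubling time and preincubated 24 h at 37 °C, 5% CO2, with time-zero plates TCA-fixed. Five concentrations (10-fold or half-log) given for 48 h. Fixed with cold TCA (10% final), then SRB-stained and read at A515. GI50 is 50% reduction of net protein increase versus control.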

SNB-75 = assay: Antitumor activity against human SNB75 cells after 48 hrs by sulforhodamine B assay; type: functional; details: SNB-75, 48 h; procedure, shortened: as §1
LOX IMVI = assay: Antitumor activity against human LOXIMVI cells after 48 hrs by sulforhodamine B assay; type: functional; procedure, shortened: as §1
HT-29 = assay: Antitumor activity against human HT-29 cells after 48 hrs by sulforhodamine B assay; type: functional; details: HT-29, 48 h; procedure, shortened: as §1
OVCAR-3 = assay: Antitumor activity against human OVCAR3 cells after 48 hrs by sulforhodamine B assay; type: functional; details: OVCAR-3, 48 h; procedure, shortened: as §1
PC-3 = assay: Antitumor activity against human PC3 cells after 48 hrs by sulforhodamine B assay; type: functional; details: PC-3, 48 h; procedure, shortened: as §1
SN12C = assay: Antitumor activity against human SN12C cells after 48 hrs by sulforhodamine B assay; type: functional; procedure, shortened: as §1
DU-145 = assay: Antitumor activity against human DU145 cells after 48 hrs by sulforhodamine B assay; type: functional; details: DU-145, 48 h; procedure, shortened: as §1
BT-549 = assay: Antitumor activity against human BT549 cells after 48 hrs by sulforhodamine B assay; type: functional; details: BT-549, 48 h; procedure, shortened: as §1
TK-10 = assay: Antitumor activity against human TK10 cells after 48 hrs by sulforhodamine B assay; type: functional; details: TK-10, 48 h
Procedure, shortened: (§2)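 NCI-60 panel lines grown in RPMI 1640 with 5% FBS and 2 mM L-glutamine. Cells plated at 5,000–40,000/well by doubling time, given 24 h before drug, then exposed to five concentrations for 48 h at 37 °C. Time-zero plates fixed with TCA. Cells fixed with TCA, stained with 0.4% SRB, read at 515 nm. GI50 = 50% reduction in net protein increase versus control.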

HCC 2998 = assay: Antitumor activity against human HCC2998 cells after 48 hrs by sulforhodamine B assay; type: functional; details: HCC 2998, 48 h; procedure, shortened: as §1
M14 = assay: Antitumor activity against human M14 cells after 48 hrs by sulforhodamine B assay; type: functional; details: M14, 48 h; procedure, shortened: as §1
RPMI-8226 = assay: Antitumor activity against human RPMI8226 cells after 48 hrs by sulforhodamine B assay; type: functional; details: RPMI-8226, 48 h
Procedure, shortened: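 NCI-60 screen, suspension lines: grown in RPMI 1640 with 5% FBS and 2 mM L-glutamine. Seeded at 5,000–40,000 cells/well and preincubated 24 h at 37 °C, 5% CO2, with time-zero plates fixed. Five concentrations (10-fold or half-log) given for 48 h. Settled cells fixed with 80% TCA (16% final), then SRB-stained and read at 515 nm. GI50 is from the net growth relative to time zero and control.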

UO-31 = assay: Antitumor activity against human UO31 cells after 48 hrs by sulforhodamine B assay; type: functional; details: UO-31, 48 h; procedure, shortened: as §2
OVCAR-4 = assay: Antitumor activity against human OVCAR4 cells after 48 hrs by sulforhodamine B assay; type: functional; details: OVCAR-4, 48 h; procedure, shortened: as §1
NCI-H23 = assay: Antitumor activity against human NCI-H23 cells after 48 hrs by sulforhodamine B assay; type: functional; details: NCI-H23, 48 h; procedure, shortened: as §1
MDA-MB-435 = assay: Antitumor activity against human MDA-MB-435 cells after 48 hrs by sulforhodamine B assay; type: functional; details: MDA-MB-435, 48 h; procedure, shortened: as §1
MCF7 [1] = assay: Resistance factor, ratio of IC50 for drug-resistant […] human NCI/ADR cells expressing Pgp in absence of vinblastin to IC50 for drug-sensitive human MCF7 cells in presence of 50 nM vinblastin; type: functional
HL-60(TB) = assay: Antitumor activity against human HL-60(TB) cells after 48 hrs by sulforhodamine B assay; type: functional; details: HL-60, 48 h
Procedure, shortened: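 NCI-60 screen: cells grown in RPMI 1640 with 5% FBS and 2 mM L-glutamine, seeded at 5,000–40,000 cells/well and incubated 24 h at 37 °C, 5% CO2 before dosing. Five concentrations (10-fold or ½-log dilutions from DMSO stock), 48 h. Suspension cells fixed with 80% TCA (final 16%), stained with 0.4% SRB, A515 read. GI50 calculated against time-zero and control growth.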

786-0 = assay: Antitumor activity against human 786-0 cells after 48 hrs by sulforhodamine B assay; type: functional; details: 786-0, 48 h; procedure, shortened: as §1
Malme-3M = assay: Antitumor activity against human MALME-3M cells after 48 hrs by sulforhodamine B assay; type: functional; procedure, shortened: as §1
OVCAR-5 = assay: Antitumor activity against human OVCAR5 cells after 48 hrs by sulforhodamine B assay; type: functional; details: OVCAR-5, 48 h; procedure, shortened: as §1
U-251 = assay: Antitumor activity against human U251 cells after 48 hrs by sulforhodamine B assay; type: functional; details: U-251, 48 h; procedure, shortened: as §2
UACC-62 = assay: Antitumor activity against human UACC62 cells after 48 hrs by sulforhodamine B assay; type: functional; details: UACC-62, 48 h; procedure, shortened: as §2
SNB-19 = assay: Antitumor activity against human SNB19 cells after 48 hrs by sulforhodamine B assay; type: functional; details: SNB-19, 48 h; procedure, shortened: as §1
T47D = assay: Antitumor activity against human T47D cells after 48 hrs by sulforhodamine B assay; type: functional; procedure, shortened: as §2
SF-268 = assay: Antitumor activity against human SF268 cells after 48 hrs by sulforhodamine B assay; type: functional; details: SF-268, 48 h; procedure, shortened: as §1
SF-295 = assay: Antitumor activity against human SF295 cells after 48 hrs by sulforhodamine B assay; type: functional; details: SF-295, 48 h; procedure, shortened: as §1
MCF7 [2] = assay: Resistance factor, ratio of IC50 for Pgp-deficient human MCF7/VP cells expressing MRP1 in absence of vincristine to IC50 for drug sensitive human MCF7 cells in presence of 1 nM vincristine
SK-OV-3 = assay: Antitumor activity against human SKOV3 cells after 48 hrs by sulforhodamine B assay; type: functional; details: SK-OV-3, 48 h; procedure, shortened: as §1
MDA-MB-231 = assay: Antitumor activity against human MDA-MB-231 cells after 48 hrs by sulforhodamine B assay; type: functional; details: MDA-MB-231, 48 h; procedure, shortened: as §1
A549 = assay: Antitumor activity against human A549 cells after 48 hrs by sulforhodamine B assay; type: functional; details: A549, 48 h; procedure, shortened: as §1

`COc1cc(CCc2cn(Cc3ccccc3)c3nc(N)nc(C)c23)c(OC)c(OC)c1OC` was tested, and the GI50 (HCT-15) was 3.2 µM, the GI50 (SNB-75) was 2.25 µM and the GI50 (LOX IMVI) was 5.29 µM. The GI50 (HT-29) was 3.6 µM, the GI50 (OVCAR-3) was 1.2 µM and the GI50 (PC-3) was 3.08 µM. It also gave a GI50 (SN12C) of 6.86 µM, a GI50 (DU-145) of 2.5 µM and a GI50 (BT-549) of 9.75 µM. It also gave a GI50 (TK-10) of 7.62 µM, a GI50 (HCC 2998) of 5.89 µM and a GI50 (M14) of 3.33 µM. It also gave a GI50 (RPMI-8226) of 1.69 µM, a GI50 (UO-31) of 5.37 µM and a GI50 (OVCAR-4) of 8.83 µM. The GI50 (NCI-H23) was 3.61 µM, the GI50 (MDA-MB-435) was 0.34 µM and the “Ratio IC50” value (MCF7 [1]) was 0.29. It also gave a GI50 (HL-60(TB)) of 2.06 µM, a GI50 (786-0) of 4.5 µM and a GI50 (Malme-3M) of 10.4 µM. The GI50 (OVCAR-5) was 11.9 µM, the GI50 (U-251) was 3.93 µM and the GI50 (UACC-62) was 2.13 µM. For the same molecule, the GI50 (SNB-19) was 4.68 µM, the GI50 (T47D) was 1.69 µM and the GI50 (SF-268) was 4.4 µM. For the same molecule, the GI50 (SF-295) was 1.39 µM, the “Ratio IC50” value (MCF7 [2]) was 0.37 and the GI50 (SK-OV-3) was 2.98 µM. The GI50 (MDA-MB-231) was 3.69 µM and the GI50 (A549) was 5.33 µM.
